# From ChEMBL document CHEMBL3612066, “Design, Synthesis, and Biological Evaluation of Pyrazolo[1,5-a]pyridine-3-carboxamides as Novel Antitubercular Agents” (ACS Med Chem Lett, 2015)
# Experiments:
# Assay type in all cases: functional
# [1] = test system: Mycobacterium tuberculosis; experiment: Antitubercular activity against multidrug-resistant Mycobacterium tuberculosis UAlP163 after 7 days by autoluminescent assay; conditions: UAlP163, 168 h
# In short: (§1)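 Autoluminescent assay against MDR clinical isolates (3495, P71, 9804, 4768, P163). Bacterial growth was read as bioluminescence intensity with no added substrate. MIC values are means of two independent experiments.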
# [2] = test system: Mycobacterium tuberculosis; experiment: Antitubercular activity against multidrug-resistant Mycobacterium tuberculosis UAlP7 after 7 days by autoluminescent assay; conditions: UAlP7, 168 h; in short: as §1
# [3] = test system: Mycobacterium tuberculosis; experiment: Antitubercular activity against multidrug-resistant Mycobacterium tuberculosis UAl4768 after 7 days by autoluminescent assay; conditions: UAl4768, 168 h; in short: as §1
# [4] = test system: Mycobacterium tuberculosis; experiment: Antitubercular activity against multidrug-resistant Mycobacterium tuberculosis UAl3495 after 7 days by autoluminescent assay; conditions: UAl3495, 168 h; in short: as §1
# [5] = test system: Mycobacterium tuberculosis; experiment: Antitubercular activity against multidrug-resistant Mycobacterium tuberculosis UAl9804 after 7 days by autoluminescent assay; conditions: UAl9804, 168 h; in short: as §1
SMILES,MIC [1],MIC [2],MIC [3],MIC [4],MIC [5]
COc1ccn2nc(C)c(C(=O)NCc3ccc(N4CCC(c5ccc(OC(F)(F)F)cc5)CC4)cc3)c2c1,0.0111 µM,0.0111 µM,0.0111 µM,0.0223 µM,< 0.0111 µM
Cc1nn2ccc(Cl)cc2c1C(=O)NCc1ccc(N2CCC(c3ccc(OC(F)(F)F)cc3)CC2)cc1,< 0.184 µM,< 0.184 µM,< 0.184 µM,,< 0.184 µM
CCc1nn2ccc(Cl)cc2c1C(=O)NCc1ccc(N2CCC(c3ccc(OC(F)(F)F)cc3)CC2)cc1,< 0.0359 µM,0.0718 µM,0.0359 µM,,< 0.0359 µM
Cc1ccn2nc(C)c(C(=O)NCc3ccc(N4CCC(c5ccc(OC(F)(F)F)cc5)CC4)cc3)c2c1,< 0.383 µM,< 0.383 µM,< 0.383 µM,1.91 µM,< 0.383 µM
